Results as given in ChEMBL document CHEMBL1124106, “Synthesis of diethylenetriaminepentaacetic acid conjugated inulin and utility for cellular uptake of liposomes” (J Med Chem, 1988).
“And” between values parts separate entries of the source, which are not always exact repeats. Equal entries are not always repeated.

What was measured:
Mus musculus [1] = assay: Biodistribution in mice intestine, after 12 hr of intravenous administration of 1-2 ug of compound (entrapped in bovine brain sphingomyelin/ cholesterol multilamellar vehicles); format: ADME, organism-based; conditions: in vivo
Method in brief: (§1)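 BALB/c mice (about 25 g), 3–5 per group, given 50–100 μL tail-vein injection of 111In-labeled conjugate entrapped in SM/CH (2:1 mol/mol) multilamellar vesicles, approx. 100 000 cpm; dose 1–2 μg phospholipid/g body weight. Killed by cervical dislocation at set times; blood, cumulative excretion and rinsed, blotted, weighed tissues γ-counted, blood background subtracted. Result is % injected dose ± SD.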

Mus musculus [2] = assay: Biodistribution in mice intestine, after 1 hr of intravenous administration of 1-2 ug of compound (entrapped in bovine brain sphingomyelin/ cholesterol multilamellar vehicles); format: ADME, organism-based; conditions: in vivo; method in brief: as §1
Mus musculus [3] = assay: Biodistribution in mice kidneys, after 12 hr of intravenous administration of 1-2 ug of compound (entrapped in bovine brain sphingomyelin/ cholesterol multilamellar vehicles); format: ADME, organism-based, Kidney; conditions: in vivo; method in brief: as §1
Mus musculus [4] = assay: Biodistribution in mice kidneys, after 48 hr of intravenous administration of 1-2 ug of compound (entrapped in bovine brain sphingomyelin/ cholesterol multilamellar vehicles); format: ADME, organism-based, Kidney; conditions: in vivo; method in brief: as §1
Mus musculus [5] = assay: Biodistribution in mice liver, after 12 hr of intravenous administration of 1-2 ug of compound (entrapped in bovine brain sphingomyelin/ cholesterol multilamellar vehicles); format: ADME, organism-based; conditions: in vivo; method in brief: as §1
Mus musculus [6] = assay: Biodistribution in mice liver, after 1 hr of intravenous administration of 1-2 ug of compound (entrapped in bovine brain sphingomyelin/ cholesterol multilamellar vehicles); format: ADME, organism-based; conditions: in vivo; method in brief: as §1
Mus musculus [7] = assay: Biodistribution in mice lung, after 12 hr of intravenous administration of 1-2 ug ofcompound (entrapped in bovine brain sphingomyelin/ cholesterol multilamellar vehicles); format: ADME, organism-based; conditions: in vivo; method in brief: as §1
Mus musculus [8] = assay: Biodistribution in mice fat, after 48 hr of intravenous administration of 1-2 ug of compound (entrapped in bovine brain sphingomyelin/ cholesterol multilamellar vehicles); format: ADME, organism-based; conditions: in vivo; method in brief: as §1
Mus musculus [9] = assay: Biodistribution in mice heart, after 12 hr of intravenous administration of compound (entrapped in bovine brain sphingomyelin/ cholesterol multilamellar vehicles); format: ADME, organism-based; conditions: in vivo; method in brief: as §1
Mus musculus [10] = assay: Biodistribution in mice fat, after 1 hr of intravenous administration of 1-2 ug ofcompound (entrapped in bovine brain sphingomyelin/ cholesterol multilamellar vehicles); format: ADME, organism-based; conditions: in vivo; method in brief: as §1
Mus musculus [11] = assay: Biodistribution of compound in mice carcass after 0.17 hr of intravenous injection; format: ADME, organism-based; conditions: in vivo
Method in brief: (§2)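 BALB/c mice (about 25 g), n = 4. Free ¹¹¹In- or ⁶⁷Ga-labeled compound (50–100 μL, about 100 000 cpm) was injected into a tail vein. Mice were held in separate cages and killed by cervical dislocation, with blood and cumulative excreta collected. Tissues were rinsed, blotted, weighed and γ-counted, with blood background subtracted (blood volume 8.0%). Values are % injected dose ± SD.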

Mus musculus [12] = assay: Biodistribution of compound in mice carcass after 21 hr of intravenous injection; format: ADME, organism-based; conditions: in vivo; method in brief: as §2
[13] = (§3) Biodistribution of compound in mice excretion after 21 hr of intravenous injection; format: ADME, organism-based; conditions: mouse, excretion (excreta, not specified further), read-out: ID; method in brief: as §2
Mus musculus [14] = assay: as §3; format: ADME, organism-based; conditions: in vivo, 21 h; method in brief: as §2
Mus musculus [15] = assay: Biodistribution of compound in mice intestine after 1 hr of intravenous injection; format: ADME, organism-based; conditions: in vivo; method in brief: as §2
Mus musculus [16] = assay: Biodistribution of compound in mice intestine after 21 hr of intravenous injection; format: ADME, organism-based; conditions: in vivo; method in brief: as §2
Mus musculus [17] = assay: Biodistribution of compound in mice kidneys after 1 hr of intravenous injection; format: ADME, organism-based, Kidney; conditions: in vivo; method in brief: as §2
Mus musculus [18] = assay: Biodistribution in mice spleen, after 12 hr of intravenous administration of 1-2 ug of compound (entrapped in bovine brain sphingomyelin/ cholesterol multilamellar vehicles); format: ADME, organism-based; conditions: in vivo; method in brief: as §1
Mus musculus [19] = assay: Biodistribution in mice spleen, after 1 hr of intravenous aadministration of 1-2 ug of compound (entrapped in bovine brain sphingomyelin/ cholesterol multilamellar vehicles); format: ADME, organism-based; conditions: in vivo; method in brief: as §1
Mus musculus [20] = assay: Biodistribution in mice spleen, after 48 hr of intravenous administration of 1-2 ug of compound (entrapped in bovine brain sphingomyelin/ cholesterol multilamellar vehicles); format: ADME, organism-based; conditions: in vivo; method in brief: as §1
Mus musculus [21] = assay: Biodistribution in mice brain, after 48 hr of intravenous administrating 1-2 ug of compound (entrapped in bovine brain sphingomyelin/ cholesterol multilamellar vehicles); format: ADME, organism-based; conditions: in vivo; method in brief: as §1
Mus musculus [22] = assay: Biodistribution in mice stomach, after 1 hr of intravenous administration of 1-2 ug of compound (entrapped in bovine brain sphingomyelin/ cholesterol multilamellar vehicles); format: ADME, organism-based; conditions: in vivo; method in brief: as §1
Mus musculus [23] = assay: Biodistribution in mice stomach, after 48 hr of intravenous administration of 1-2 ug of compound (entrapped in bovine brain sphingomyelin/ cholesterol multilamellar vehicles); format: ADME, organism-based; conditions: in vivo
Method in brief: (§4)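 BALB/c mice (about 25 g), groups of 2–5. Compound ¹¹¹In-loaded into SM/CH (2:1, mol/mol) multilamellar vesicles, given as a single tail-vein injection. Lipid dose was 1–2 μg phospholipid/g body weight, in 50–100 μL carrying about 100 000 cpm. Mice were killed by cervical dislocation. Organs were rinsed, blotted, weighed and γ-counted, with blood background subtracted. Values are % injected dose ± SD.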

Mus musculus [24] = assay: Biodistribution in mice tail, after 12 hr of intravenous administration of 1-2 ug of compound (entrapped in bovine brain sphingomyelin/ cholesterol multilamellar vehicles); format: ADME, organism-based; conditions: in vivo; method in brief: as §4
Mus musculus [25] = assay: Biodistribution in mice tail, after 24 hr of intravenous administration of 1-2 ug of compound (entrapped in bovine brain sphingomyelin/ cholesterol multilamellar vehicles); format: ADME, organism-based; conditions: in vivo; method in brief: as §4
Mus musculus [26] = assay: Biodistribution of compound in mice leg muscle after 1 hr of intravenous injection; format: ADME, organism-based, Muscle tissue; conditions: in vivo; method in brief: as §2
Mus musculus [27] = assay: Biodistribution of compound in mice liver after 1 hr of intravenous injection; format: ADME, organism-based; conditions: in vivo; method in brief: as §2
Mus musculus [28] = assay: Biodistribution of compound in mice skin after 0.17 hr of intravenous injection; format: ADME, organism-based, Zone of skin; conditions: in vivo; method in brief: as §2
Mus musculus [29] = assay: Biodistribution of compound in mice skin after 1 hr of intravenous injection; format: ADME, organism-based, Zone of skin; conditions: in vivo; method in brief: as §2
Mus musculus [30] = assay: Biodistribution of compound in mice spleen after 1 hr of intravenous injection; format: ADME, organism-based; conditions: in vivo; method in brief: as §2
Mus musculus [31] = assay: Biodistribution of compound in mice tail after 1 hr of intravenous injection; format: ADME, organism-based; conditions: in vivo; method in brief: as §2
Mus musculus [32] = assay: Biodistribution in mice blood, after 12 hr of intravenous administration of 1-2 ug of compound (entrapped in bovine brain sphingomyelin/ cholesterol multilamellar vehicles); format: ADME, organism-based; conditions: in vivo; method in brief: as §1
Mus musculus [33] = assay: Biodistribution in mice blood, after 24 hr of intravenous administration of 1-2 ug of compound (entrapped in bovine brain sphingomyelin/ cholesterol multilamellar vehicles); format: ADME, organism-based; conditions: in vivo; method in brief: as §1
Mus musculus [34] = assay: Biodistribution in mice blood, after 48 hr of intravenous administration of 1-2 ug of compound (entrapped in bovine brain sphingomyelin/ cholesterol multilamellar vehicles); format: ADME, organism-based; conditions: in vivo; method in brief: as §1
Mus musculus [35] = assay: Biodistribution in mice carcass, after 48 hr of intravenous administrating 1-2 ug of compound (entrapped in bovine brain sphingomyelin/ cholesterol multilamellar vehicles); format: ADME, organism-based; conditions: in vivo; method in brief: as §1
[36] = Biodistribution in mice excretion, after 12 hr of intravenous administration of 1-2 ug of compound (entrapped in bovine brain sphingomyelin/ cholesterol multilamellar vehicles); format: ADME, organism-based; conditions: mouse, excretion (excreta, not specified further), read-out: ID; method in brief: as §1
Mus musculus [37] = assay: Biodistribution of compound in mice blood after 1 hr of intravenous injection; format: ADME, organism-based; conditions: in vivo; method in brief: as §2
Mus musculus [38] = assay: Biodistribution of compound in mice tail after 0.17 hr of intravenous injection; format: ADME, organism-based; conditions: in vivo; method in brief: as §2
Mus musculus [39] = assay: Biodistribution in mice kidneys, after 1 hr of intravenous administration of 1-2 ug of compound (entrapped in bovine brain sphingomyelin/ cholesterol multilamellar vehicles); conditions: in vivo

## NCCNC(=O)CN(CCN(CCN(CC(=O)O)CC(=O)O)CC(=O)O)CC(=O)O
Mus musculus [1]
  ID: 1%
Mus musculus [2]
  ID: 0.7%
Mus musculus [3]
  ID: 0.4%
Mus musculus [4]
  ID: 0.4%
Mus musculus [5]
  ID: 73.6%
Mus musculus [6]
  ID: 55.1%
Mus musculus [7]
  ID: 0.1%
Mus musculus [8]
  ID: 0.1%
Mus musculus [9]
  ID: 0%
Mus musculus [10]
  ID: 0.3%
Mus musculus [11]
  ID: 14.2% and 19.3%
Mus musculus [12]
  ID: 0.8% and 3%
[13]
  dose excreted at 21 h: 77.1%
Mus musculus [14]
  ID: 69.5%
Mus musculus [15]
  ID: 0.8% and 1.4%
Mus musculus [16]
  ID: 2.2% and 5.8%
Mus musculus [17]
  ID: 1.9% and 1.7%
Mus musculus [18]
  ID: 4%
Mus musculus [19]
  ID: 3.9%
Mus musculus [20]
  ID: 2.9%
Mus musculus [21]
  ID: 0.2%
Mus musculus [22]
  ID: 0.8%
Mus musculus [23]
  ID: 0%
Mus musculus [24]
  ID: 2.7%
Mus musculus [25]
  ID: 0.9%
Mus musculus [26]
  ID: 0.8% and 1.3%
Mus musculus [27]
  ID: 0.3% and 1.4%
Mus musculus [28]
  ID: 15.6% and 15.1%
Mus musculus [29]
  ID: 5.8% and 7.7%
Mus musculus [30]
  ID: 0.1% and 0%
Mus musculus [31]
  ID: 2%
Mus musculus [32]
  ID: 0.5%
Mus musculus [33]
  ID: 0.4%
Mus musculus [34]
  ID: 0.4%
Mus musculus [35]
  ID: 1.3%
[36]
  dose excreted at 12 h: 0%
Mus musculus [37]
  ID: 1.1% and 4.5%
Mus musculus [38]
  ID: 3.8% and 3.7%
Mus musculus [39]
  ID: 0.5%
